The source made the active and inactive calls. The calls are words filed in the database; no cut-off is given here.
Legend:
[1] = target: T1, Glucosyltransferase-S (Streptococcus mutans serotype c (strain ATCC 700610 / UA159)) (UniProt P49331); experiment: Inhibition of Wild-type Streptococcus mutans UA159 glucosyltransferase D at 50 uM by coomassie blue staining based SDS-PAGE method
T1 sequence (whole entry): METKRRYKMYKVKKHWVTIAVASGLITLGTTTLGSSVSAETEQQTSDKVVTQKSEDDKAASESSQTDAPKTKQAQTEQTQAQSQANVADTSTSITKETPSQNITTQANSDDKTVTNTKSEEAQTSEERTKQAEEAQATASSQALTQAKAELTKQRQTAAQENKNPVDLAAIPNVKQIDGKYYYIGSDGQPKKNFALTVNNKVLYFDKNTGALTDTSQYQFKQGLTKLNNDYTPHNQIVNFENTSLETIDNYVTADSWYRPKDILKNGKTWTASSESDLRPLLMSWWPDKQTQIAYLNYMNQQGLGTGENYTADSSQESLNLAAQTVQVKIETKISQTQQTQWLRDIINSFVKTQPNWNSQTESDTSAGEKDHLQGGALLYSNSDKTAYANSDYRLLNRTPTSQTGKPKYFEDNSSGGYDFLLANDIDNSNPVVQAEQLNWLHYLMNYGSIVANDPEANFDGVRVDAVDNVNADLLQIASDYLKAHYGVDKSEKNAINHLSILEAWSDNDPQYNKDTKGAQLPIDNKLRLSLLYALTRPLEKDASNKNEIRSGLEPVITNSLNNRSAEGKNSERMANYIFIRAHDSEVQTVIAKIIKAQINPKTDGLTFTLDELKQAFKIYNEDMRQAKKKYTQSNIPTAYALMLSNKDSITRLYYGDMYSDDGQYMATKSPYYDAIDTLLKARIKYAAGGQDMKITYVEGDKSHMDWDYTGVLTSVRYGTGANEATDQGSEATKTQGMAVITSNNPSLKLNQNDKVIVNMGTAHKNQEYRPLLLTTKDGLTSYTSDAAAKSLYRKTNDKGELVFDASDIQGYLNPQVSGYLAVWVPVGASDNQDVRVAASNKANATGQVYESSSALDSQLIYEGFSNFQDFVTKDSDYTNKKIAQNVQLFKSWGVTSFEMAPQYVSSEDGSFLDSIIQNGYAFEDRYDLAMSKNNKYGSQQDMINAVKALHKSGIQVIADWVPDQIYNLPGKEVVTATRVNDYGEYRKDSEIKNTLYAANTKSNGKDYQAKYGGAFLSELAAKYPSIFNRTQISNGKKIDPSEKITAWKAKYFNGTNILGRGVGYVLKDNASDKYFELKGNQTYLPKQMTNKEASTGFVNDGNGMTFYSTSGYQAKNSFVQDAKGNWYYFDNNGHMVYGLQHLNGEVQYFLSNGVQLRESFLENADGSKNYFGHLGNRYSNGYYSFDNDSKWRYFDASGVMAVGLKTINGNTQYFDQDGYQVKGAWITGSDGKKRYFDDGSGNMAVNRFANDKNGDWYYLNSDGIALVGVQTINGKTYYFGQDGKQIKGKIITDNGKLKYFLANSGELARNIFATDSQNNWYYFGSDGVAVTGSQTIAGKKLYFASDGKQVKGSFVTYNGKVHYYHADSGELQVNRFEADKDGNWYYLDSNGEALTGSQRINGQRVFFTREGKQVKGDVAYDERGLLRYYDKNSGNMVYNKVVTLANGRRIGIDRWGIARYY
Outline: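 Compound (50 µM) added to overnight S. mutans UA159 wild-type cultures; Gtfs collected and concentrated from supernatants, run on SDS-PAGE in duplicate; one gel Coomassie blue stained for protein levels.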

[2] = tested on: Streptococcus mutans; experiment: Inhibition of biofilm formation of Streptococcus mutans UA159 after 16 hrs by crystal violet staining based serial dilution method; format: functional, organism-based; conditions: Streptococcus mutans, UA159, 16 h
Outline: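 S. mutans UA159 co-incubated with compound at various concentrations; biofilm quantified by crystal violet protocol, read at OD562.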

[3] = tested on: Streptococcus mutans; experiment: Selectivity index, ratio of growth inhibition IC50 for Streptococcus mutans UA159 to biofilm inhibition IC50 for Streptococcus mutans UA159

SMILES	inhibition [1]	IC50 [2] [µM]	Ratio IC50 [3]
O=C(/C=C/c1ccc(O)cc1O)c1ccc(O)cc1	Active	162	6.6
O=C(/C=C/c1ccc(O)cc1O)c1cccc(O)c1 (stereo in doubt; 9a)	Active		
O=C(/C=C\c1ccc(O)cc1O)c1cccc(O)c1	Active	44	10.6
O=C(/C=C\c1ccc(O)cc1O)c1ccc(O)cc1	Active	77	10.1
O=C(/C=C/c1cc(O)c(O)cc1O)c1ccccc1O (stereo in doubt; 18c)	Active		

Source: ChEMBL document CHEMBL3822431, “Hydroxychalcone inhibitors of Streptococcus mutans glucosyl transferases and biofilms as potential anticaries agents” (Bioorg Med Chem Lett, 2016)
